{"source": "ChEMBL document CHEMBL4699498", "about": "(J Med Chem, 2020)", "key": {"[1]": {"tested_on": "SW-620", "experiment": "Potentiation of TMZ induced antitumor activity against SW-620 cells xenografted in Balb/c mouse assessed as tumor growth suppression at 10 mg/kg, po qd administered for 5 days", "format": "functional, organism-based", "conditions": "time 5.0 day", "outline": "(§1)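 Male BALB/c nude mice carried SW620 xenografts (6×10^6 cells s.c.), randomized at ~150 mm³ (6 per group). TMZ 50 mg/kg was given orally once daily on days 0-4, 45 min after the partner drug. Partners were 5 or 10 mg/kg intraperitoneally or 10 mg/kg by oral gavage, daily for 5 days. Vehicle was 5% DMSO/20% PEG400/10% Cremophor EL/65% saline. Tumor volume and body weight were recorded 2-3 times weekly.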"}, "[2]": {"tested_on": "MDA-MB-231", "experiment": "Antiproliferation activity against human MDA-MB-231 assessed as cell growth inhibition incubated for 7 days by CCK-8 assay", "format": "functional, cell-based", "conditions": "time 7.0 day", "outline": "(§2)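 Cells were sub-cultured at least twice and seeded for 24 h before dosing. Compounds came from 10 mM DMSO stocks, given as 10 points of 3-fold serial dilution starting at 10-20 μM. Incubation was about 7 days (Capan-1 13 days) at 37 °C, 5% CO2. Read-out was CCK-8 absorbance at 450 nm, as % growth versus DMSO wells (duplicate wells). IC50 was fitted by nonlinear regression; three independent experiments.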"}, "[3]": {"experiment": "Acute toxicity in Balb/c mouse xenografted with SW-620 cells assessed as mean weight loss at 10 mg/kg, po qd administered for 5 days in presence of TMZ measured on day 9 relative to control", "format": "organism-based", "conditions": "in vivo, 216 h", "outline": "as §1"}, "[4]": {"tested_on": "MDA-MB-468", "experiment": "Antiproliferation activity against human MDA-MB-468 assessed as cell growth inhibition incubated for 7 days by CCK-8 assay", "format": "functional, cell-based", "conditions": "time 7.0 day", "outline": "as §2"}, "[5]": {"tested_on": "SW-620", "experiment": "Antiproliferation activity against human SW620 assessed as cell growth inhibition incubated for 7 days by CCK-8 assay", "format": "functional, cell-based", "conditions": "time 7.0 day", "outline": "as §2"}, "[6]": {"tested_on": "CAPAN-1", "experiment": "Antiproliferative activity against human CAPAN-1 cells assessed as cell growth inhibition incubated for 13 days by CCK-8 assay", "format": "functional, cell-based", "conditions": "CAPAN-1, 312 h", "outline": "as §2"}, "[7]": {"tested_on": "HCC1937", "experiment": "Antiproliferation activity against human HCC1937 assessed as cell growth inhibition incubated for 7 days by CCK-8 assay", "format": "functional, cell-based", "conditions": "time 7.0 day", "outline": "as §2"}, "[8]": {"experiment": "Acute toxicity in Balb/c mouse xenografted with Capan1 cells assessed as lethality at 100 mg/kg, po qd administered for 5 days in presence of cisplatin", "format": "organism-based", "conditions": "in vivo, 120 h, time 5 day", "outline": "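Male BALB/c nude mice (5–6 weeks) carried s.c. Capan-1 xenografts (5×10^6 cells, right armpit) and were randomised at about 150 mm³, 6 per group. The agent was given once daily on days 0–4, by oral gavage or i.p., in DMSO/PEG400/Cremophor EL/saline vehicle. Cisplatin 6 mg/kg in saline was given i.p. on day 2, 45 min after the agent. Body weight was recorded 2–3 times weekly.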"}, "[9]": {"tested_on": "MDA-MB-436", "experiment": "Antiproliferative activity against human MDA-MB-436 cells assessed as cell growth inhibition incubated for 7 days by CCK-8 assay", "format": "functional, cell-based", "conditions": "MDA-MB-436, 168 h", "outline": "as §2"}, "[10]": {"tested_on": "MDA-MB-436", "experiment": "Induction of DNA damage in human MDA-MB-436 cells assessed as increase in gammaH2AX foci formation incubated for 24 hrs by Western blot analysis", "format": "functional, cell-based", "conditions": "dose microM 0.1-10, time 24.0 hrs", "outline": "(§3)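 MDA-MB-436 (BRCA1-/-) or Capan-1 (BRCA2-/-) cells were treated 24 h at the indicated concentrations. Lysis was in RIPA buffer with protease inhibitors, and 20-30 μg protein was run on SDS-PAGE. Blots were probed for γH2AX, with β-tubulin as the loading control, and detected by ECL.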"}, "[11]": {"tested_on": "LNCaP", "experiment": "Antiproliferation activity against human LNCAP assessed as cell growth inhibition incubated for 7 days by CCK-8 assay", "format": "functional, cell-based", "conditions": "time 7.0 day", "outline": "as §2"}, "[12]": {"tested_on": "CAPAN-1", "experiment": "Antitumor activity against CAPAN-1 cells xenografted in Balb/c mouse assessed as tumor growth inhibition at 100 mg/kg, po qd administered for 21 days", "format": "functional, organism-based", "conditions": "time 21.0 day", "outline": "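Male BALB/c nude mice (5-6 weeks old) carried subcutaneous Capan-1 xenografts (5×10^6 cells, right armpit). At ~150 mm³ they were randomized (6 per group). Dosing was 100 mg/kg by oral gavage daily for 21 days, or 25 mg/kg intraperitoneally 5 times a week for 3 weeks. Vehicle was 5% DMSO/20% PEG400/10% Cremophor EL/65% saline. Tumor volume was (length/2)×width², measured 2-3 times weekly.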"}, "[13]": {"tested_on": "CWR22R", "experiment": "Antiproliferation activity against human 22Rv1 assessed as cell growth inhibition incubated for 7 days by CCK-8 assay", "format": "functional, cell-based", "conditions": "time 7.0 day", "outline": "as §2"}, "[14]": {"tested_on": "CAPAN-1", "experiment": "Induction of DNA damage in human Capan1 cells assessed as increase in gammaH2AX foci formation incubated for 24 hrs by Western blot analysis", "format": "functional, cell-based", "conditions": "dose microM 0.1-10, time 24.0 hrs", "outline": "as §3"}, "[15]": {"tested_on": "PC-3", "experiment": "Antiproliferation activity against human PC-3 assessed as cell growth inhibition incubated for 7 days by CCK-8 assay", "format": "functional, cell-based", "conditions": "time 7.0 day", "outline": "as §2"}, "[16]": {"experiment": "Acute toxicity in Balb/c mouse xenografted with SW-620 cells assessed as lethality at 10 mg/kg, po qd administered for 5 days in presence of TMZ", "format": "organism-based", "conditions": "in vivo, 120 h, time 5 day", "outline": "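In male BALB/c nude mice (5–6 weeks), s.c. SW620 xenografts (6×10^6 cells, right armpit) were grown to about 150 mm³, then randomised, 6 per group. The agent was given once daily for 5 days, orally or i.p., in 5% DMSO/20% PEG400/10% Cremophor EL/65% saline. TMZ 50 mg/kg was given orally once daily for 5 days from day 0, 45 min after the agent. Body weight was measured 2–3 times weekly.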"}}, "note": "Activity calls are given as the source filed them. The rule behind the calls is not given here.", "data": [{"compound": "O=C(c1cc(Cc2n[nH]c(=O)c3ccccc23)ccc1F)N1CCN(C(=O)C2CC2)CC1", "note": "[OLAPARIB]", "values": [{"measurement": "Activity", "setting": "[1]", "result": "Active"}, {"measurement": "Activity", "setting": "[2]", "result": "Active"}, {"measurement": "Activity", "setting": "[3]", "result": 15, "unit": "%"}, {"measurement": "Activity", "setting": "[4]", "result": "Active"}, {"measurement": "Activity", "setting": "[5]", "result": "Active"}, {"measurement": "IC50", "setting": "[6]", "result": 27, "unit": "nM"}, {"measurement": "Activity", "setting": "[7]", "result": "Active"}, {"measurement": "Activity", "setting": "[8]", "result": "Non-Toxic"}, {"measurement": "IC50", "setting": "[9]", "result": 18, "unit": "nM"}, {"measurement": "Activity", "setting": "[10]", "result": "Active"}, {"measurement": "Activity", "setting": "[11]", "result": "Active"}, {"measurement": "Activity", "setting": "[12]", "result": "Active"}, {"measurement": "Activity", "setting": "[13]", "result": "Active"}, {"measurement": "Activity", "setting": "[14]", "result": "Active"}, {"measurement": "Activity", "setting": "[15]", "result": "Active"}, {"measurement": "Activity", "setting": "[16]", "result": "Non-Toxic"}]}]}
